Laboratory results reported in ChEMBL document CHEMBL3351355, “Structure-affinity/activity relationships of 1,4-dioxa-spiro[4.5]decane based ligands at α1 and 5-HT1A receptors” (Eur J Med Chem, 2014).

Experiments:
[1] = target: T1, Alpha-1D adrenergic receptor (Homo sapiens, UniProt P25100); experiment: Displacement of [3H]prazosin from human recombinant alpha1D adrenoceptor expressed in CHO cells after 30 mins by liquid scintillation counting; format: cell-based
T1 sequence (P25100 whole entry): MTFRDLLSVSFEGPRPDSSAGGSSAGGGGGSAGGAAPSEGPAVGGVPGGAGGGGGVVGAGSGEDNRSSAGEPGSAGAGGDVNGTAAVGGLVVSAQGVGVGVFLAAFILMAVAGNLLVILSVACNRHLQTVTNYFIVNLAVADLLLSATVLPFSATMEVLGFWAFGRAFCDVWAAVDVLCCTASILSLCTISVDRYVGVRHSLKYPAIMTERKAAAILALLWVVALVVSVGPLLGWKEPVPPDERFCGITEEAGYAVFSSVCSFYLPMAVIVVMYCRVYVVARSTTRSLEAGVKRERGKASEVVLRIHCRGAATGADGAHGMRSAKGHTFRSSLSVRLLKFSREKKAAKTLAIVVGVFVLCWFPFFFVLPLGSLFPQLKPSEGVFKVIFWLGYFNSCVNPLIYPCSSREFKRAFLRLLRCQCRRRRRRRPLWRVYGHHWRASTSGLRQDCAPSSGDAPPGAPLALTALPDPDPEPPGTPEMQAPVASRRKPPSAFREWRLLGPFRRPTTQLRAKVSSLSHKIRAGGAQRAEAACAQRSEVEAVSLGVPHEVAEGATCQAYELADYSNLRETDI
Method in brief: (§1)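 CHO cells were stably transfected by electroporation with each human α1 subtype. Membranes (70 µg protein) were incubated in 50 mM Tris pH 7.4 with 0.1–0.4 nM [3H]prazosin and competitor (1 pM–1 µM) for 30 min at 25 °C. Nonspecific binding with 10 µM tamsulosin. Filtration and scintillation counting. pKi from 2–3 experiments in duplicate.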

[2] = target: T2, 5-hydroxytryptamine receptor 1A (Homo sapiens) (UniProt P08908); experiment: Agonist activity at human recombinant 5-HT1A receptor expressed in HeLa cells after 30 mins by [35S]GTPgammaS binding assay relative to control; format: functional, cell-based
T2 sequence (whole entry): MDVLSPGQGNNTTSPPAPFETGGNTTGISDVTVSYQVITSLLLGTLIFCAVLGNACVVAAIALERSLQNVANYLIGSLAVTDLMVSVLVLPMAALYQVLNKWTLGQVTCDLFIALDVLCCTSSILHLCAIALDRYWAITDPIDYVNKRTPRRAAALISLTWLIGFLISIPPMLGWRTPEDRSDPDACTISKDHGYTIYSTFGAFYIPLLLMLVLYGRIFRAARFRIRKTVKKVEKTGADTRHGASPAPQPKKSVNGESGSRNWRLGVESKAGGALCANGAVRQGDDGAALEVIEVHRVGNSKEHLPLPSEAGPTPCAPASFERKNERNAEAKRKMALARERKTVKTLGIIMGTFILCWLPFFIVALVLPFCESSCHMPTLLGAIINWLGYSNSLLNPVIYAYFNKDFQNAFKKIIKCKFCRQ
Method in brief: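 HeLa membranes (50–70 µg protein) in 20 mM HEPES, 3 mM MgSO4, 120 mM NaCl, pH 7.4, preincubated 20 min at 30 °C with 30 µM GDP and drug (0.01 nM–10 µM), then 200 pM [35S]GTPγS added for 30 min at 30 °C. Nonspecific binding with 10 µM GTPγS. Filtration and scintillation counting. Data expressed as % increase over basal, 8-OH-DPAT maximum = 100%. Emax and pD2 derived.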

[3] = target: T3, Alpha-1B adrenergic receptor (Homo sapiens, UniProt P35368); experiment: Displacement of [3H]prazosin from human recombinant alpha1B adrenoceptor expressed in CHO cells after 30 mins by liquid scintillation counting; format: cell-based; method in brief: as §1
T3 sequence (P35368 whole entry): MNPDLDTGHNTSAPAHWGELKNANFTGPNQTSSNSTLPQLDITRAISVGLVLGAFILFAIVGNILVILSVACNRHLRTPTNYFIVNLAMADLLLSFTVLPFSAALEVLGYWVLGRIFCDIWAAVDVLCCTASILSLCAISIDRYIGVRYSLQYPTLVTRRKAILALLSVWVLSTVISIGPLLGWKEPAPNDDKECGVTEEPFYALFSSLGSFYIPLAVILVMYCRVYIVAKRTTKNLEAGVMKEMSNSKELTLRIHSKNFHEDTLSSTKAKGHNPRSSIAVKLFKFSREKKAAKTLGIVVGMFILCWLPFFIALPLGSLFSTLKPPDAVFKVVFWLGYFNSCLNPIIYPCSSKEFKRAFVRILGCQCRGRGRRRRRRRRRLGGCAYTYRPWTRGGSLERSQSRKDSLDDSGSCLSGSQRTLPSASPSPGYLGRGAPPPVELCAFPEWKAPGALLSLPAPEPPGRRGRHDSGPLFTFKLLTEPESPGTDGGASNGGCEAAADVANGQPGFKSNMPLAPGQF

[4] = target: T4, 5-hydroxytryptamine receptor 1A (Homo sapiens, UniProt P08908); experiment: Displacement of [3H]8-OH-DPAT from human recombinant 5-HT1A receptor expressed in HeLa cells after 30 mins by liquid scintillation counting; format: cell-based
T4 sequence (P08908 whole entry): T2 sequence (whole entry)
Method in brief: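 HeLa cells stably carrying genomic clone G-21 were grown in DMEM with 10% FCS, then lysed in Tris/EDTA pH 7.4. Membranes (80–90 µg protein) were incubated in 50 mM Tris, 2.5 mM MgCl2, 10 µM pargyline, pH 7.4, with 1 nM [3H]8-OH-DPAT and competitor (1 pM–1 µM) for 30 min at 30 °C, in triplicate. Nonspecific binding with 10 µM 5-HT. pKi from 2–3 experiments.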

[5] = target: T2, 5-hydroxytryptamine receptor 1A (Homo sapiens); experiment: Agonist activity at human recombinant 5-HT1A receptor expressed in HeLa cells after 30 mins by [35S]GTPgammaS binding assay; format: functional, cell-based
Method in brief: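 HeLa membranes expressing human 5-HT1A (50–70 µg protein) in 20 mM HEPES, 3 mM MgSO4, 120 mM NaCl pH 7.4 with 30 µM GDP; test drug 0.01 nM–10 µM, 20 min at 30 °C, then 200 pM [35S]GTPγS for 30 min at 30 °C. Nonspecific with 10 µM GTPγS; filtration and scintillation counting. Emax as % of maximal 8-OH-DPAT stimulation; pD2 = −log EC50.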

In the case of `COc1ccccc1N1CCN(CC2COC3(CC[S+]([O-])CC3)O2)CC1` (stereo not given), the Ki [1] is reported as 42.7 nM, the Emax [2] is reported as 139% and the Ki [3] is reported as 479 nM. The Ki [4] was 117 nM and the pD2 [5] was 8.13.
